Laboratory results: ChEMBL document CHEMBL4431317, “Allosteric Inhibition of SHP2: Identification of a Potent, Selective, and Orally Efficacious Phosphatase Inhibitor” (J Med Chem, 2016)
Each block holds one compound with its values, some of them ahead of it. Activity calls are given as the source filed them. The calls are words filed in the database; no cut-off is given here.

Experiments:
KYSE-520 cell line [1] = assay: Antitumor activity against human KYSE520 cells xenografted in immunocompromised nude mouse assessed as tumor stasis at 80 mg/kg administered qd through oral gavage relative to vehicle control; format: functional, organism-based
In short: (§1)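 Female nude mice inoculated subcutaneously with 3 x 10^6 parental KYSE-520 cells in 50% phenol red-free matrigel in HBSS. Tumors calipered twice weekly in two dimensions. At roughly 200 mm3, mice randomized to vehicle, test compound (10, 30 or 100 mg/kg qd) or erlotinib (80 mg/kg qd), all by oral gavage. Growth compared with vehicle group.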

[2] = biological target: T1, Tyrosine-protein phosphatase non-receptor type 11 (Homo sapiens, UniProt Q06124); assay: Inhibition of human 6his-tagged SHP2 (2 to 593 residues) expressed in Escherichia coli BL21 Star (DE3) cells preincubated with IRS1_pY1172(dPEG8)pY1222 for 30 to 60 mins followed by addition of DiFMUP measured after 30 mins by fluorescence analysis
T1 sequence (Q06124 whole entry): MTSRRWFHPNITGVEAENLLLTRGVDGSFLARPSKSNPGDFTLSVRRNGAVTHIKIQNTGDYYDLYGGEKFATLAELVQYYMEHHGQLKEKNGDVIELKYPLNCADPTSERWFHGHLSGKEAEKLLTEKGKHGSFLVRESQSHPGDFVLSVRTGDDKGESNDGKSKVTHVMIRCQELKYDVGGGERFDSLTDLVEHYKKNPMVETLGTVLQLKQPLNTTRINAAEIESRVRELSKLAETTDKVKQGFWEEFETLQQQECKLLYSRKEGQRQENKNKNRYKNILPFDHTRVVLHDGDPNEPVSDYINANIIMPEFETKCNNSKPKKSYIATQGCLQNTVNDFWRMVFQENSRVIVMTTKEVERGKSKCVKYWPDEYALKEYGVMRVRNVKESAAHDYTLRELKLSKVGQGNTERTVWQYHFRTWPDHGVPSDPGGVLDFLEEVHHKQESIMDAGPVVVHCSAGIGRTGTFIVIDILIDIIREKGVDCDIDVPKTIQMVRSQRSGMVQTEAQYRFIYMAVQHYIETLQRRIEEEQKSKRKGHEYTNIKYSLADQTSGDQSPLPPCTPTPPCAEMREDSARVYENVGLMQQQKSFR

KYSE-520 cell line [3] = assay: Antitumor activity against human KYSE520 cells xenografted in immunocompromised nude mouse assessed as tumor growth at 100 mg/kg administered qd through oral gavage relative to vehicle control; format: functional; in short: as §1
KYSE-520 cell line [4] = assay: Antitumor activity against human KYSE520 cells xenografted in immunocompromised nude mouse assessed as tumor growth inhibition at 10 mg/kg administered qd through oral gavage relative to vehicle control; format: functional; in short: as §1
[5] = Apparent permeability across apical to basolateral side in human Caco2 cells; format: ADME, cell-based; conditions: Caco-2
[6] = Drug uptake in plasma of immunocompromised nude mouse xenografted with human KYSE520 cells administered qd via oral gavage; format: ADME; conditions: in the assay text read “administered as a single dose via” for “administered qd via”
In short: (§2)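 Female nude mice bearing subcutaneous KYSE-520 xenografts (3 x 10^6 cells in 50% matrigel/HBSS) received a single oral gavage dose of vehicle or compound (30 or 100 mg/kg) once tumors reached roughly 500 mm3. Euthanized at set time points; plasma harvested for drug levels and xenograft fragments for p-ERK.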

Mus musculus = assay: In vivo inhibition of ERK phosphorylation in human KYSE520 cells xenografted in immunocompromised nude mouse at 30 and 100 mg/kg administered qd through oral gavage; format: functional, organism-based; conditions: in the assay text read “administered as a single dose through” for “administered qd through”; in short: as §2
KYSE-520 cell line [7] = assay: Antitumor activity against human KYSE520 cells xenografted in immunocompromised nude mouse assessed as tumor growth inhibition at 30 mg/kg administered qd through oral gavage relative to vehicle control; format: functional; in short: as §1
[8] = AUC in C57BL/6 mouse at 5 mg/kg, po by LC-MS/MS analysis; format: ADME, organism-based; conditions: in vivo
In short: (§3)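 Male C57BL/6 mice dosed orally at 5 mg/kg. Whole blood taken by tail transection at 0.25, 0.5, 1, 2, 4 and 7 h into EDTA. Plasma stored at -20 °C, precipitated with acetonitrile containing internal standard. PK parameters from noncompartmental analysis; AUClast by linear trapezoidal rule. %F = (AUCinf,po/AUCinf,iv)×(Dose iv/Dose po), with IV reference at 1 mg/kg via tail vein. Results given as mean.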

[9] = Oral bioavailability in C57BL/6 mouse at 5 mg/kg by LC-MS/MS analysis; format: ADME, organism-based; conditions: in vivo; in short: as §3
[10] = Solubility of the compound at pH 6.8; format: physicochemical; conditions: buffer
[11] = biological target: T1, Tyrosine-protein phosphatase non-receptor type 11; assay: Inhibition of human SHP2 PTP domain (237 to 529 residues) by fluorescence analysis
[12] = biological target: T2, Tyrosine-protein phosphatase non-receptor type 11 (Homo sapiens) (UniProt Q06124); assay: Inhibition of human 6his-tagged SHP2 (1 to 525 residues) expressed in Escherichia coli BL21 Star (DE3) cells assessed as change in melting temperature at 100 uM by SYPRO orange dye based differential scanning fluorometry
T2 sequence (whole entry): T1 sequence (Q06124 whole entry)
In short: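 Thermal shift with SHP2 1-525 construct at 100 µg/mL, 5× SYPRO Orange, 100 mM Bis-Tris pH 6.5, 100 mM NaCl, 0.25 mM TCEP, 5% DMSO; compound at 100 µM final. Ramp 25–75 °C in 0.5 °C steps, ex 465/em 580 nm. Tm as transition midpoint by semi-parametric fit; ΔTm against mean of 32 DMSO-only apo controls per plate.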

Compound: C#Cc1cccc(Nc2ncnc3cc(OCCOC)c(OCCOC)cc23)c1
Activity (KYSE-520 cell line [1]): Active

IC50 [2]: > 100 µM
Compound: Cc1cccc(-c2cnc(N3C[C@@H](C)N[C@@H](C)C3)nc2N)c1C

IC50 [2]: 6.5 µM
Compound: CN(C)C1CCN(c2ncc(-c3cccc(Cl)c3Cl)c(N)n2)CC1

IC50 [2]: 99 µM
Compound: C[C@@H]1CN(c2ncc(-c3cccc(Cl)c3)c(N)n2)C[C@H](C)N1

IC50 [2]: 1.3 µM
Compound: Nc1nc(N2CCC(N)CC2)ncc1-c1cccc(Cl)c1Cl

Papp A→B [5]: 13.2 ×10⁻⁶ cm/s
Drug uptake [6]: Dose-dependent effect
AUC [8]: 565 µM·h
bioavailability [9]: 46%
solubility [10]: > 500 µM
Compound: CC1(N)CCN(c2cnc(-c3cccc(Cl)c3Cl)c(N)n2)CC1
T/C (KYSE-520 cell line [3]): 3%
TGI (KYSE-520 cell line [4]): 19%
inhibition (Mus musculus): Active
TGI (KYSE-520 cell line [7]): 61%

IC50 [2]: 54 µM
Compound: C[C@@H]1CN(c2ncc(-c3ccc(Cl)c(Cl)c3)c(N)n2)C[C@H](C)N1

IC50 [11]: > 100 µM
ΔTm [12]: 3 to 3.02 °C
Compound: C[C@@H]1CN(c2ncc(-c3cccc(Cl)c3Cl)c(N)n2)C[C@H](C)N1

IC50 [2]: 22 µM
Compound: CNc1nc(N2CCC(C)(N)CC2)cnc1-c1cccc(Cl)c1Cl
